Source: PubChem
Compounds with a hit are over-represented: about 5% of the library has one in this group of screens.
Mdm2 MdmX PPI: inhibitors of human Mdm2/MdmX interaction; SaOS-2 split-luciferase Mdm2/MdmX complementation, luminescence; inhibition, % at 8 µM; 3% of 330,000 active; AID 485346;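 active = inhibition of at least 50% at 8 µM in the primary screen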
Target sequence (O15151 whole entry, looked up): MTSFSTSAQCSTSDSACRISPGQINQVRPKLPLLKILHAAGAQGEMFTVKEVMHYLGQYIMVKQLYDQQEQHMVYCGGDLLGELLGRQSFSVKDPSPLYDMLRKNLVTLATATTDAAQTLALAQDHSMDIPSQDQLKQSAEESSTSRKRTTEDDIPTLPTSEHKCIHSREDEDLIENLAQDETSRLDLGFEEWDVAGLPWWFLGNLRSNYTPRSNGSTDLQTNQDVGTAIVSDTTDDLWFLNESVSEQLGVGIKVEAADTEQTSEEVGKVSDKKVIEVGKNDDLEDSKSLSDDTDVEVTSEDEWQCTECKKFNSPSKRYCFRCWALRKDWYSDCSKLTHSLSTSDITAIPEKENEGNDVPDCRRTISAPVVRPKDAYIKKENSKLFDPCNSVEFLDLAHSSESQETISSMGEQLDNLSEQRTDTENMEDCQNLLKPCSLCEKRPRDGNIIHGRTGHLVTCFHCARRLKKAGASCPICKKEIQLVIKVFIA
Target sequence (Q00987 whole entry, looked up): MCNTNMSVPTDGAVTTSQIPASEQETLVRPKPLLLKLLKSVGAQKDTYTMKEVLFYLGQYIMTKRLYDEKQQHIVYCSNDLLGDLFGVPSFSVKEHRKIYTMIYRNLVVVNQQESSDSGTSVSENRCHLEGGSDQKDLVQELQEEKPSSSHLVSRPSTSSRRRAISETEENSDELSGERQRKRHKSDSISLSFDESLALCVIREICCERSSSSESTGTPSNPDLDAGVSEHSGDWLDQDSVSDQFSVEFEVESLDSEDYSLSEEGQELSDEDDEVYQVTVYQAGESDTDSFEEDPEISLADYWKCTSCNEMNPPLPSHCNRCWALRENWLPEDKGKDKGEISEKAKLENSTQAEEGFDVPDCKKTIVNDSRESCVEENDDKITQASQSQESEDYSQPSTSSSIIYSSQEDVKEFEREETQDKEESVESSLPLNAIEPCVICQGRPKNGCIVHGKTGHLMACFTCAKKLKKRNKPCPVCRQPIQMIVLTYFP
T cruzi inh: blocks replication of Trypanosoma cruzi | T. cruzi beta-gal in NIH3T3, luminescence, 90 h | inhibition, % (no concentration beside the values) | 1.4% of 300,000 active;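 active = mean inhibition across valid replicates above about 55%, limit read from the data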;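 also: signal also drops with host cell toxicity which is not excluded here; higher percent means less beta-gal luminescence so fewer parasites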
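System – NIH/3T3 host cells with β-galactosidase reporter T. cruzi · Doses – single 50 nL compound addition per well in DMSO · Reagent – 5000 T. cruzi trypomastigotes/well · Medium – Low-serum DMEM with 2% FBS · Timing – ≥90 h infection period, 3 h prior cell attachment · Evaluation – parasite load inhibition, % · Technique – GalScreen luminescence, 60 min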
Beta apoptosis: blocks beta cell apoptosis; INS-1E cytokine-induced death, ATP luminescence, 48 h; percent of positive-control rescue, neutral wells zero; protection from apoptosis, % (test concentration not listed); 0.8% of 300,000 active;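 active = Every replicate reaches about 75%, or at least half do and their mean reaches it too, limit read from the data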;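 also: higher means more ATP so stronger rescue from cytokine killing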
CSC inhib: blocks cancer stem cells; cancer stem cell-like cells viability, luminescence; 1.1% of 300,000 active; inhibition, % at 7.5 µM; AID 2717; in the data active = inhibition above about 75%; tested in HMLE shEcad cells
CHOP UPR activ: apoptotic UPR (CHOP) activation. CHO-CHOP luciferase reporter, luminescence; percent of tunicamycin response over DMSO baseline. activation, % at 10 µM. 0.34% of 330,000 active;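 active = at 10 µM dose, activation of 40% or more, normalized to positive control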
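Material: CHO-CHOP cells, stable luciferase reporter of PERK-eIF2a-CHOP signalling; quantity: 500 reporter cells seeded per well; buffer or medium: F12 medium containing 10% fetal bovine serum; compound: one dose, 10 µM in 0.5% DMSO; incubation: 6 h compound treatment, 37 °C; measured by: Steady-Glo luciferase luminescence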
UPR XBP1 act: adaptive UPR (XBP1) activation; CHO-XBP1 luciferase reporter, IRE1-XBP1 UPR activation, luminescence; percent of tunicamycin response, DMSO as zero; activation, % at 20 µM; 0.33% of 330,000 active;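 active = versus positive control, 20 µM dose yields 30% or more activation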
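Signal: luciferase luminescence; Assay system: CHO-XBP1 luciferase reporter cells; Amount: one thousand reporter cells per well; Dosing: 20 µM single concentration, DMSO 1%; Benchmarks: high control tunicamycin 10 µg/mL final, low control DMSO vehicle only; Schedule: 6 h compound exposure at 37 °C, 5% CO2; Evaluation: percent activation relative to tunicamycin reference.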
Each line names hits and unclear results; the compound was inactive in the other large screens.

CC1=NN(c2ccccc2)C(=O)/C1=C/c1c(O)n(-c2ccc(F)c(Cl)c2)[nH]c1=O	CSC inhib 103
O=C(CSc1nc2ccccc2c(=O)n1-c1ccccc1)N1CCc2ccccc2C1	Beta apoptosis 100.3
CC(Oc1ccc(Cl)cc1Cl)c1nc(-c2ccc(NC(=O)c3ccncc3)cc2)no1 (centres undefined)	T cruzi inh 55, CSC inhib 83 (no result: Beta apoptosis)
O=c1oc2ccccc2c2c1SC(C(F)(F)F)C2 (centres undefined)	none
O=C(NC(c1ccc(Cl)cc1)c1cc(Cl)c2cccnc2c1O)c1cccnc1 (centres undefined)	T cruzi inh 58.2, Beta apoptosis 96.2, CSC inhib 113.3 (no result: Mdm2 MdmX PPI, CHOP UPR activ, UPR XBP1 act)
CCN(CC)c1nc(-c2ccccc2)ncc1S(=O)(=O)c1ccc(C)cc1	T cruzi inh 58
CCOc1ccccc1N1CCN(C(=O)c2ccc3c(c2)OCO3)CC1	none
Cc1ccc(C2C(C#N)=C(N)OC3=C2C(=O)CC(C)(C)C3)s1 (centres undefined)	none
CCOc1cc(-c2cc(-c3ccc(C)cc3)nc(N)c2C#N)ccc1O	none
C/C(=N\OC(=O)C1CC1)C1CC1c1ccc(F)cc1 (centres undefined)	none (no result: Beta apoptosis)
CCCNC(=O)Cn1sc2nc(C)cc(C)c2c1=O	T cruzi inh 56
COc1ccc(C2OCC3(CO2)SC(N)=NC3=O)cc1 (centres undefined)	none
O=C(N/N=C\c1cccc(F)c1)c1ccc(Cn2cc(Br)c([N+](=O)[O-])n2)o1	T cruzi inh 68.0
CCN1CCN(C(=O)c2cnn3c(C(F)F)cc(-c4ccc(C)cc4)nc23)CC1	none
O=C(NCCN1CCOCC1)c1ccncc1	none
CC(=O)c1cc(C(=O)N2CCCC(CCC(=O)N(C)CCc3ccccn3)C2)cs1 (centres undefined)	none
CCCCN(C)CCNC(=O)c1ccc(Cn2c(=S)[nH]c3ccc(Br)cc3c2=O)cc1	T cruzi inh 77
CSc1ccccc1OCc1cc(C(=O)N2CCc3c(Cl)cccc3C2)no1	Beta apoptosis 78.7
N#C/C(=C/c1ccc(N2CCCCCC2)o1)c1cccc(F)c1	T cruzi inh 66.4 (no result: CSC inhib)
COc1ccc(C)cc1-n1c(=O)c2ccccc2c2ccccc2c1=O	none (no result: Mdm2 MdmX PPI, Beta apoptosis, CSC inhib, CHOP UPR activ, UPR XBP1 act)
CC(C)c1ccc(COc2ccc(C(=O)N3CCOCC3)cc2)cc1	Beta apoptosis 76
Cc1nn(-c2ccccc2)c(N)c1N=Nc1ccc(Cl)cc1	CSC inhib 79
Cc1nc2scc(C)n2c(=O)c1S(=O)(=O)Nc1ccc(N2CCOCC2)cc1	none
N#C/C(=N\Nc1cccc2ccccc12)c1nnc2n1CCCCC2	none
Cc1ccc(CC(C(=O)O)C(C)C(=O)Nc2ccc(F)cc2)cc1 (centres undefined)	none
O=C1C=C(NCCN2CCOCC2)C(=O)c2cnccc21	Beta apoptosis 98.0 (no result: Mdm2 MdmX PPI, CHOP UPR activ, UPR XBP1 act)
COc1cc(C(F)(F)F)c(C(=O)NCc2cccc(Cl)c2)cn1	none
O=C(Nc1c(O)c2ccccc2[nH]c1=O)c1ccco1	none
O=C(Nc1ccc(Cl)c(Cl)c1)Nc1nc(-c2ccccc2)cs1	T cruzi inh 64
CCOC(=O)C1CCCN(C(=O)Cn2nc(C)c3c(C)n(-c4ccccc4)nc3c2=O)C1 (centres undefined)	none
CCCCN1C(=O)C(O)(CC(=O)c2c(C)n[nH]c2C)c2cc(Br)ccc21 (centres undefined)	none
Cc1c(C)n(Cc2ccccc2)c2ccc(C(=O)OCCN(C)C)cc12	CSC inhib 84.9
O=C(c1ccc2c(c1)OCO2)C1CCCN(C2CCN(CCc3ccccc3)CC2)C1 (centres undefined)	T cruzi inh 68.7
CCOc1ccc(NS(=O)(=O)c2ccc(C(=O)NCCN3CCOCC3)cc2)cc1	none (no result: CSC inhib)
Cc1c(C(=O)NCc2ccc3c(c2)OCO3)oc2ccc(S(=O)(=O)N3CCCCCC3)cc12	T cruzi inh 55.4 (no result: Beta apoptosis)
O=C(NC(c1ccccc1)c1ccccc1)N1CCOCC1	none (no result: CSC inhib)
Cc1cc(C)c(OCCCCN(C)C)c(Br)c1	T cruzi inh 70.5
COc1ccc(CCN2CCCC(CN(C)C(=O)c3cc(C)oc3C)C2)cc1 (centres undefined)	T cruzi inh 63 (no result: Beta apoptosis)
CN(C)c1ccc(C(=O)N=c2sccn2C)cc1[N+](=O)[O-]	none
c1ccc(Oc2nc(N3CCOCC3)nc(N3CCOCC3)n2)cc1	none
COc1ccc(/C(O)=C/c2nc3ccc(C(=O)NCCc4cccc(C)c4)cc3[nH]c2=O)cc1OC	none
CN1CCN(S(=O)(=O)c2cccc(C(=O)Nc3sc4c(c3-c3nc5ccccc5[nH]3)CCCC4)c2)CC1	T cruzi inh 58 (no result: CSC inhib)
Cn1nccc1C(=O)NC1CCCc2c1cnn2-c1ccc(C(C)(C)C)cc1 (centres undefined)	Beta apoptosis 115.5
O=C1CC(SC(=Nc2ccccc2)Nc2ccccc2)C(=O)N1c1ccc(Cl)c(Cl)c1 (centres undefined)	T cruzi inh 55
N#C/C(=C(/O)c1cc2ccccc2o1)c1nc2ccccc2s1	CSC inhib 108
CCOc1ccc2oc(C(=O)OCC(=O)NC3CCCC3)c(C)c2c1	none (no result: T cruzi inh, CSC inhib)
CC12CCC(C(=O)N3CCN(C(c4ccccc4)c4ccccc4)CC3)(OC1=O)C2(C)C (centres undefined)	T cruzi inh 56
COCCN=C1N[C@@H](c2ccccc2)C(C(=O)OC)=C(C)N1Cc1ccccc1	none
CCOC(=O)/C(=N\Nc1cccc(C(F)(F)F)c1)N1CCOCC1	CSC inhib 83
Cn1ncc(Cl)c1C(=O)Nc1cccc(Cl)c1	none
COc1ccc(Sc2nc(-c3ccccn3)ncc2OC)cc1	T cruzi inh 63, Beta apoptosis 90
O=[N+]([O-])c1ccc(C2=NN(CCO)C(=Nc3ccc(OC(F)(F)F)cc3)SC2)cc1	CSC inhib 89.3
COc1ccc(OC)c(C2C=C(C34CC5CC(CC(C5)C3)C4)NC(=S)N2)c1 (centres undefined)	T cruzi inh 64.5
Cc1ccc(N(C)S(=O)(=O)c2c[nH]c3ccc([N+](=O)[O-])cc23)cc1	none (no result: Beta apoptosis, CSC inhib)
Cc1ccc(Cc2cnc(NC(=O)c3ccco3)s2)cc1	none
N#Cc1cnn(-c2ccccc2)c1NC(=O)c1ccccc1F	none (no result: T cruzi inh, CSC inhib)
Cn1c(N2CCOCC2)c(/C=N/OC(=O)c2ccc(F)cc2)c2ccccc21	T cruzi inh 64.6
